# Measurements gathered from unrelated publications.
Structure (SMILES),species,matrix,route,dose,time,setting,concentration
Cc1ccc(-c2cc(C(F)(F)F)nn2-c2ccc(S(N)(=O)=O)cc2)cc1,male Sprague-Dawley rat,blood,oral,20 mg/kg,8 h,,11.1 µM
Cc1noc(C)c1Cn1cc(N2C(=O)N(Cc3cccc(O)c3)C(C)(C)C2=O)cn1,male Sprague-Dawley rat,plasma,oral,100 mg/kg,8 h,single dose,5.2 ng/mL
NC(=O)C(c1ccccc1)(c1ccc(F)cc1)c1ccc(F)cc1,female Lewis rat,brain,intraperitoneal,50 mg/kg,1 h,single dose,43 µM
CCOC(=O)[C@@]12C[C@@H]1[C@@H](n1ccc3c(NC)nc(C#Cc4ccc(Cl)s4)nc31)[C@H](O)[C@@H]2O,male Sprague-Dawley rat,plasma,oral,1 mg/kg,1 h,,9.55 ng/mL
Cc1noc(C)c1Cn1cc(N2C(=O)CN(Cc3cccc(O)c3)C2=O)cn1,male Sprague-Dawley rat,plasma,oral,30 mg/kg,2 h,,16.5 ng/mL
CCc1cc(-c2noc(-c3cc(OC)nc(C4CCCC4)c3)n2)cc(C)c1OC[C@@H](O)CO,Wistar rat,plasma,oral,0.3 mg/kg,6 h,single dose,12.7 ng/mL
COc1ccc2c(=O)n(C)c(-c3ccccc3)nc2c1,male Sprague-Dawley rat,lung,oral,30 mg/kg,30 min,,2.5 ng/mL
COc1cccc(-c2n[nH]c(SCc3ccccn3)n2)c1OC,male Sprague-Dawley rat,plasma,oral,10 mg/kg,1 h,single dose,10400 ng/mL
COc1nc(-c2cc(C)c(N[C@@H](C)c3cc(F)cc(F)c3)nn2)ccc1-n1cnc(C)c1,male Sprague-Dawley rat,CSF,oral,50 mg/kg,4 h,"multiple doses, once daily",301 ng/mL
